UBC13 inh: human UBC13 polyubiquitination inhibition | UBC13 polyubiquitin chain formation, TR-FRET | hit rate 0.47% among 330,000 | AID 485273 | P61088 | inhibition, % at 20 µM; in the data active = inhibition above about 45%, passing the limit was not always enough
Target sequence (P61088 whole entry, looked up): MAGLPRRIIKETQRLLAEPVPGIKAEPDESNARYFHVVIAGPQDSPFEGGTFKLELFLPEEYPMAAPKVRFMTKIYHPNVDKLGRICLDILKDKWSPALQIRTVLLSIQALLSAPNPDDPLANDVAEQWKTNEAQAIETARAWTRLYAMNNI
UPR XBP1 act: activators of adaptive arm of unfolded protein response (XBP1); hit rate 0.33% among 330,000; CHO-XBP1 luciferase reporter, IRE1-XBP1 UPR activation, luminescence; percent of tunicamycin response, DMSO as zero; activation, % at 20 µM;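 active = versus positive control, 20 µM dose yields 30% or more activation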;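 also: 100% = tunicamycin at 10 µg/mL and 0% = DMSO only wells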
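Material: CHO cell line with stable XBP1 luciferase reporter; buffer or medium: F12 medium containing 10% fetal bovine serum; compound: single point, 20 µM final compound, 1% DMSO; incubation: 6 h treatment, 37 °C; measured by: glow luminescence from Steady-Glo reagent; evaluation: activation, % of tunicamycin; control set: tunicamycin high, DMSO low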
Apaf1 inhib: inhibitors of human Apaf-1 apoptosome; O14727; reconstituted apoptosome caspase-3 activity, DEVD-Rh110 fluorescence; inhibition, % at 20 µM; hit rate 0.71% among 330,000; active = inhibition of at least 40% at 20 µM;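 also: plate controls were DMSO wells for no effect and DEVD-CHO caspase inhibitor wells for full effect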
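detection = Rh110 fluorescence intensity | test system = biochemical Apaf-1 apoptosome reconstitution | also added = cytochrome c and DEVD-Rh110 substrate | schedule = 30 min plus 50 min, RT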
Mdm2-MdmX inh: disrupts the human Mdm2-MdmX interaction. O15151+Q00987. SaOS-2 split-luciferase Mdm2/MdmX complementation, luminescence. inhibition, % at 8 µM. hit rate 3% among 330,000. AID 485346;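 active = inhibition of at least 50% at 8 µM in the primary screen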
CHOP UPR activ: activators of apoptotic arm of unfolded protein response (CHOP); CHO-CHOP luciferase reporter, UPR activation, luminescence; percent of tunicamycin response over DMSO baseline; activation, % at 10 µM; hit rate 0.34% among 330,000;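 active = at 10 µM dose, activation of 40% or more, normalized to positive control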;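 also: 100% = tunicamycin at 10 µg/mL and 0% = DMSO alone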
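Material: CHO-CHOP cells, stable luciferase reporter of PERK-eIF2a-CHOP signalling; quantity: 500 reporter cells seeded per well; buffer or medium: F12 medium containing 10% fetal bovine serum; compound: one dose, 10 µM in 0.5% DMSO; incubation: 6 h compound treatment, 37 °C; measured by: Steady-Glo luciferase luminescence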
Mdm2-MdmX conf: confirmation of human Mdm2/MdmX interaction inhibitors. shares compounds with Mdm2-MdmX inh. Mdm2-MdmX binding, luminescent assay. inhibition, % at 8 µM. hit rate 55% among 10,000. AID 489028; in the data active = inhibition above about 40%
FLuc counter: counter-screen for Mdm2/MdmX inhibitors: full-length luciferase; shares compounds with Mdm2-MdmX inh; SaOS-2 full-length luciferase counterscreen, luminescence; hit rate 77% among 6,200; inhibition, % at 8 µM;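 active = mean inhibition at 8 µM reaching about 37%, which flags the compound as non-specific, limit read from the data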;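 also: p53-null SaOS-2 cells with luciferase driven by a doxycycline-inducible promoter; compound on cells about two nights before reading with doxycycline added after day one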
* hit, by the source's call. In the library only some 4.1% were active in any assay of this set; here they are far more common.

How did O=Cc1cccc(Oc2ncccn2)c1 do in these assays?
UBC13 inh: 5; UPR XBP1 act: -2; Apaf1 inhib: 0; Mdm2-MdmX inh: 2; CHOP UPR activ: 1

What do the screens show for `COc1ccc2c(c1)c(=O)oc1c(C)c(OCC(=O)N3CCc4ccccc4C3)ccc12`?
UBC13 inh: 36; UPR XBP1 act: 0; Apaf1 inhib: 33; Mdm2-MdmX inh: 53*; CHOP UPR activ: -1; Mdm2-MdmX conf: 13

What do the screens show for `CCc1nc2ccc(C(=O)N3CCN(c4cccc(OC)c4)CC3)cc2nc1CC`?
UBC13 inh: 5; UPR XBP1 act: 4; Apaf1 inhib: 12; Mdm2-MdmX inh: 64*; CHOP UPR activ: 0; Mdm2-MdmX conf: 39; FLuc counter: 63*

What do the screens show for `Cc1ccc(S(=O)(=O)NC(=O)c2cc(C)n(-c3ccc(N(C)C)cc3)c2C)cc1`?
UBC13 inh: -16; UPR XBP1 act: 1; Apaf1 inhib: 28; Mdm2-MdmX inh: -11; CHOP UPR activ: 2

How did COC(=O)C1=C(C)Nc2nc3ccccc3n2C1c1cc(OC)c(OC)c(OC)c1 (configuration not stated) do in these assays?
UBC13 inh: -12; UPR XBP1 act: 1; Apaf1 inhib: -4; Mdm2-MdmX inh: 52*; CHOP UPR activ: 1; Mdm2-MdmX conf: 46*; FLuc counter: 96*

What do the screens show for `COc1ccc(OC)c(-c2nnc3n2N=C(c2ccc(OC(F)F)c(OCC4CC4)c2)CS3)c1`?
UBC13 inh: 20; UPR XBP1 act: 26; Apaf1 inhib: 31; Mdm2-MdmX inh: 57*; CHOP UPR activ: 0; Mdm2-MdmX conf: 55*; FLuc counter: 46*

What do the screens show for `CCCCC1(CO)C(=O)N(c2ccccc2)N(c2ccccc2)C1=O`?
UBC13 inh: -7; UPR XBP1 act: -2; Apaf1 inhib: -3; Mdm2-MdmX inh: 7; CHOP UPR activ: 1

Results for C/C(=N\NC(=O)c1ccc(Cl)c(Cl)c1)c1ccc(Br)s1 ?
UBC13 inh: 24; UPR XBP1 act: 10; Apaf1 inhib: -2; Mdm2-MdmX inh: 68*; CHOP UPR activ: 15; Mdm2-MdmX conf: 55*; FLuc counter: 47*

How did COc1ccc(C(=O)Cn2c(C)nc([N+](=O)[O-])c2Br)cc1 do in these assays?
UBC13 inh: 3; UPR XBP1 act: -2; Apaf1 inhib: -9; Mdm2-MdmX inh: 38; CHOP UPR activ: 4

How did CN(/N=C/c1cc(Cl)ccc1O)C1=NS(=O)(=O)c2ccccc21 do in these assays?
UBC13 inh: -5; UPR XBP1 act: -1; Apaf1 inhib: 19; Mdm2-MdmX inh: 8; CHOP UPR activ: -1

How did CCN(C(=O)COC(=O)c1c2c(nc3ccccc13)/C(=C/c1ccccc1)CC(C)C2)C1CCS(=O)(=O)C1 (configuration not stated) do in these assays?
UBC13 inh: -2; UPR XBP1 act: 0; Apaf1 inhib: 29; Mdm2-MdmX inh: 53*; CHOP UPR activ: 0; Mdm2-MdmX conf: 52*; FLuc counter: 55*

Results for COc1cc(-c2ccc(NC(=O)NC3CC3)c(OC)c2)ccc1NC(=O)NC1CC1 ?
UBC13 inh: 8; UPR XBP1 act: -2; Apaf1 inhib: 0; Mdm2-MdmX inh: 91*; CHOP UPR activ: 0; Mdm2-MdmX conf: 57*; FLuc counter: 73*

What do the screens show for `COCCCNC(=S)N1CCC(NC(=O)c2ccco2)CC1`?
UBC13 inh: -3; UPR XBP1 act: -2; Apaf1 inhib: -6; Mdm2-MdmX inh: 16; CHOP UPR activ: 1

What do the screens show for `Cc1[nH]nc2ncc(C(=O)c3ccccc3O)cc12`?
UBC13 inh: 0; UPR XBP1 act: -1; Apaf1 inhib: -8; Mdm2-MdmX inh: 81*; CHOP UPR activ: -4; Mdm2-MdmX conf: 81*; FLuc counter: 30

What do the screens show for `Cc1ccccc1C(=O)NC1CCN(Cc2nnnn2C2CCCC2)CC1`?
UBC13 inh: -7; UPR XBP1 act: 2; Apaf1 inhib: 3; Mdm2-MdmX inh: 9; CHOP UPR activ: -2

Results for CC1CCN(C(=O)CSc2nc(C(C)C)nc3c2c(=O)n(C)c(=O)n3C)CC1 ?
UBC13 inh: 10; UPR XBP1 act: -7; Apaf1 inhib: 9; Mdm2-MdmX inh: 35; CHOP UPR activ: 3

Results for CC(C)NC(=O)c1c(O)c2ccccc2[nH]c1=O ?
UBC13 inh: 13; UPR XBP1 act: 2; Apaf1 inhib: -16; Mdm2-MdmX inh: 84*; CHOP UPR activ: 5; Mdm2-MdmX conf: 83*; FLuc counter: 46*

Results for Nc1nonc1-n1nnc(C(=O)N/N=C/c2ccc(OCc3ccccc3)cc2)c1COc1ccc(F)cc1 ?
UBC13 inh: -10; UPR XBP1 act: 17; Apaf1 inhib: -3; Mdm2-MdmX inh: 61*; CHOP UPR activ: 1; Mdm2-MdmX conf: 40*; FLuc counter: 105*

How did CN1c2ccccc2C(C)(C)C12CC(c1cccc(S(=O)(=O)N3CCCC3)c1)=NO2 (configuration not stated) do in these assays?
UBC13 inh: inconclusive; UPR XBP1 act: 0; Apaf1 inhib: 10; Mdm2-MdmX inh: 69*; CHOP UPR activ: 2; Mdm2-MdmX conf: 65*; FLuc counter: 106*

How did COc1ccc(S(=O)(=O)Nc2ccc(-n3cnnn3)cc2)cc1[N+](=O)[O-] do in these assays?
UBC13 inh: -4; UPR XBP1 act: -1; Apaf1 inhib: 0; Mdm2-MdmX inh: 24; CHOP UPR activ: -1

How did COc1ccc(C2c3c(ncn(CCN4CCOCC4)c3=N)Oc3ccc4ccccc4c32)cc1 (configuration not stated) do in these assays?
UBC13 inh: 0; UPR XBP1 act: 4; Apaf1 inhib: 26; Mdm2-MdmX inh: 71*; CHOP UPR activ: -2; Mdm2-MdmX conf: 55*; FLuc counter: 65*

What do the screens show for `CC(=O)NNS(=O)(=O)c1ccc(-c2cc(C(F)(F)F)n(C)n2)s1`?
UBC13 inh: 5; UPR XBP1 act: -1; Apaf1 inhib: 3; Mdm2-MdmX inh: -9; CHOP UPR activ: 0

What do the screens show for `COc1ccc(C2CC(c3ccc(C(F)(F)F)cc3)=NN2c2ccc(S(N)(=O)=O)cc2)cc1` (configuration not stated)?
UPR XBP1 act: 3; Apaf1 inhib: 13; Mdm2-MdmX inh: 93*; CHOP UPR activ: 5; Mdm2-MdmX conf: -7

How did O=C1c2ccccc2NC(c2cccc(O)c2)N1Cc1ccco1 (configuration not stated) do in these assays?
UBC13 inh: 17; UPR XBP1 act: -2; Apaf1 inhib: 13; Mdm2-MdmX inh: -6; CHOP UPR activ: -2

What do the screens show for `COc1ccccc1-c1nnc2sc(-c3ccc(N(C)C)cc3)nn12`?
UBC13 inh: 3; UPR XBP1 act: 24; Apaf1 inhib: -11; Mdm2-MdmX inh: 69*; CHOP UPR activ: 5; Mdm2-MdmX conf: 68*; FLuc counter: 94*

High-throughput results: PubChem BioAssay, Sanford-Burnham Center for Chemical Genomics
